In ChEMBL document CHEMBL4043285 (J Med Chem, 2018):
The source made the active and inactive calls. The calls are words filed in the database; no cut-off is given here.

What was measured:
[1] = Inhibition of Aurk mouse L929sA cells transfected with human Fas assessed as reduction in cell growth after 24 hrs in presence of TNF by Hoechst 33342 staining-based microscopic assay
Outline: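 L929sAhFAS cells exposed to compound; total cell number is counted after 24 h. IC50 is fitted from a dose–response curve of cell growth.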

[2] = Inhibition of Aurk mouse L929sA cells transfected with human Fas assessed as increase in nuclear area after 24 hrs in presence of TNF by Hoechst 33342 staining-based microscopic assay
Outline: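 L929sAhFAS cells treated with compound; mean nuclear area is measured and fitted as a sigmoidal dose–response curve.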

Aurk (Aurora kinase) [3] = test: Inhibition of Aurk in mouse L929sA cells transfected with human Fas assessed as reduction in cell growth at 3 uM after 24 hrs in presence of TNF by Hoechst 33342 staining-based microscopic assay relative to control
Aurk (Aurora kinase) [4] = test: Inhibition of Aurk in mouse L929sA cells transfected with human Fas assessed as increase in nuclear area at 3 uM after 24 hrs in presence of TNF by Hoechst 33342 staining-based microscopic assay relative to control; assay type: cell-based
Aurora kinase A = target: T1, Aurora kinase A (Homo sapiens, UniProt O14965); test: Inhibition of human recombinant AurKA after 4 hrs by ADP-Glo assay
T1 sequence (O14965 whole entry): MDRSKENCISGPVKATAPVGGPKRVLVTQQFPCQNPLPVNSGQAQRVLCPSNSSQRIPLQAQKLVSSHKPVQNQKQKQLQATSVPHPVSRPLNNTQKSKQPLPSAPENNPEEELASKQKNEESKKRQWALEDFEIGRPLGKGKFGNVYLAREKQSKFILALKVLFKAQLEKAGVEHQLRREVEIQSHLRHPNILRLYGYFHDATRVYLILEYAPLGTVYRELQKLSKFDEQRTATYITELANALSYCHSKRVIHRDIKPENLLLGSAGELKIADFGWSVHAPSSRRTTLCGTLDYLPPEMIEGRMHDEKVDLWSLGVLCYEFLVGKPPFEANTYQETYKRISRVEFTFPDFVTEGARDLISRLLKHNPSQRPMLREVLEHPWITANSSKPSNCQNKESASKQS

Aurora kinase B = Aurora kinase B (Homo sapiens, UniProt Q96GD4); test: Inhibition of human recombinant AurKB after 4 hrs by ADP-Glo assay
Sequence of Aurora kinase B (Q96GD4 whole entry): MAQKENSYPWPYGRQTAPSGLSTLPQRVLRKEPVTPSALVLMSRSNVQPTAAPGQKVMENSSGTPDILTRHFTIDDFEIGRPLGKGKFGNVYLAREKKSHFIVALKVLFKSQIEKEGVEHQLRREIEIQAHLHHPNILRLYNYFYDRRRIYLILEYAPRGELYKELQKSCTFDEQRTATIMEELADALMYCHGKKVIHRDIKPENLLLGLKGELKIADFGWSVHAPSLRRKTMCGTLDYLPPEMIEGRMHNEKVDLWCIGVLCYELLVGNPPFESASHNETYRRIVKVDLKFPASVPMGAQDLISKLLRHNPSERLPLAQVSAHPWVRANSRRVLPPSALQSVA

[5] = target: T2, Receptor-interacting serine/threonine-protein kinase 1 (Homo sapiens, UniProt Q13546); test: Inhibition of human recombinant RIPK1 after 4 hrs by ADP-Glo assay
T2 sequence (Q13546 whole entry): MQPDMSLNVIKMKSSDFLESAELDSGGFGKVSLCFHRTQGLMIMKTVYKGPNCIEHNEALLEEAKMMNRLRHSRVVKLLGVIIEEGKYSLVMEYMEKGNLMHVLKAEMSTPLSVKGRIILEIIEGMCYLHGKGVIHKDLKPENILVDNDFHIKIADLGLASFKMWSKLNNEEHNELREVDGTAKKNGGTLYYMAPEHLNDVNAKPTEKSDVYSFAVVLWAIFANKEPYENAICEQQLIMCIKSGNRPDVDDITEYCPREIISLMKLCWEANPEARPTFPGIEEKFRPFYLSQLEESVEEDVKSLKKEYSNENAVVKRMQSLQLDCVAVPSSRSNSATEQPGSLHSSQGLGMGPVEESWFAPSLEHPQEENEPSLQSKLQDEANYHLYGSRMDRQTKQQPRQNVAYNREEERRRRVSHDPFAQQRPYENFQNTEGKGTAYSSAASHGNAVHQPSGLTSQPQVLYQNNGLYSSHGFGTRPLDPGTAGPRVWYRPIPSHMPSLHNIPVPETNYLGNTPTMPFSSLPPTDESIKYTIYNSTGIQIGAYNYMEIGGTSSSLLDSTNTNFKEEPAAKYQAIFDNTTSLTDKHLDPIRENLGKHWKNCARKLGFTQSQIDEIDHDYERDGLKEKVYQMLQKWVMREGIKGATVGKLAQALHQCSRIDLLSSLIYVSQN

Mus musculus = test: Protection against TNF-induced hypothermia in TNF-induced SIRS C57BL/6J mouse model at 50 mg/kg administered via oral gavage treated 1.5 hrs prior to TNF challenge by thermometric analysis; assay type: functional, organism-based
Outline: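 Mice were dosed orally by gavage at 50 mg/kg, 1.5 h before challenge with murine TNF (mTNF).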

[6] = target: T3, Receptor-interacting serine/threonine-protein kinase 1 (Mus musculus) (UniProt Q60855); test: Inhibition of RIPK1 in mouse L929sA cells transfected with human Fas assessed as inhibition in TNF-induced necroptosis at 3 uM pretreated for 0.5 hrs followed by TNF and zVAD.fmk addition measured after 3 hrs by Hoechst 33342/propidium iodide staining-based assay relative to control; assay type: cell-based
T3 sequence (whole entry): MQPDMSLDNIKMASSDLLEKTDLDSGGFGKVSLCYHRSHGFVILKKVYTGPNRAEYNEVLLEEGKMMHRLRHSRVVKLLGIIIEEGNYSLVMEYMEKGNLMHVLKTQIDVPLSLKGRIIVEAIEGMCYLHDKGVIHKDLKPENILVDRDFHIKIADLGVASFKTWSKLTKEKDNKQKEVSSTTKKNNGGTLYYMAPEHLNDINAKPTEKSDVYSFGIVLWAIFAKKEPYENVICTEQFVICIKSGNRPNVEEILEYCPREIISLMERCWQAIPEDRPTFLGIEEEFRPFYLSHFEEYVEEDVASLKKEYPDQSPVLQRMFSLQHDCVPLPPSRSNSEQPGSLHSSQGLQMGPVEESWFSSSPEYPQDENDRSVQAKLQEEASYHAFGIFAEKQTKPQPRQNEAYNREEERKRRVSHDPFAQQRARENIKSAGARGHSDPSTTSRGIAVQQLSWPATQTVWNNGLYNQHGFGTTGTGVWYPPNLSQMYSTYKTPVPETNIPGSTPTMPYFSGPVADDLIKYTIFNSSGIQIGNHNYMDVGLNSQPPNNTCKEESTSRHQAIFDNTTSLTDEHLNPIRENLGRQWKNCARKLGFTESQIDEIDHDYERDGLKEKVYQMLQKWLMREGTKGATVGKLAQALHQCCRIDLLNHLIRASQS

[7] = target: T3, Receptor-interacting serine/threonine-protein kinase 1 (Mus musculus); test: Inhibition of RIPK1 in mouse L929sA cells transfected with human Fas assessed as inhibition in TNF-induced necroptosis at 3 uM pretreated for 24 hrs followed by TNF and zVAD.fmk addition measured after 3 hrs by Hoechst 33342/propidium iodide staining-based assay relative to control; assay type: cell-based

Row | IC50 [2] | inhibition at 24 h, 3 µM (Aurk (Aurora kinase) [4]) | IC50 (Aurora kinase A) | IC50 (Aurora kinase B) | IC50 [5] | Compound | IC50 [1] | inhibition at 24 h, 3 µM (Aurk (Aurora kinase) [3]) | Activity (Mus musculus) | inhibition [6] | inhibition [7]
1 | > 3 µM | < 50% | 0.293 µM | 1.34 µM | 0.178 µM | Cc1cc(Nc2cc(N3CCN(C)CC3)nc(Nc3ccc(NC(=O)C4CC4)cc3)n2)n[nH]1 | > 3 µM | < 50% | Active | – | –
2 | > 3 µM | < 50% | 0.43 µM | 0.853 µM | – | Cc1cc(Nc2cc(N3CCOCC3)nc(Nc3ccc(NC(=O)C4CC4)cc3)n2)n[nH]1 | > 3 µM | < 50% | Active | – | –
3 | – | – | > 3 µM | > 3 µM | – | CN1C(=O)NC(Cc2c[nH]c3c(Cl)cccc23)C1=O (configuration not stated) | – | – | Active | – | –
4 | > 3 µM | < 50% | – | – | – | Cc1[nH]nc(Nc2cc(N3CCCCC3)nc(Nc3ccc(NC(=O)C4CCCCC4)cc3)n2)c1C | > 3 µM | < 50% | – | < 50% | < 50%

The remaining lines, values behind:

Row | Compound | IC50 [2] | inhibition at 24 h, 3 µM (Aurk (Aurora kinase) [4]) | IC50 (Aurora kinase A) | IC50 (Aurora kinase B) | IC50 [5] | IC50 [1] | inhibition at 24 h, 3 µM (Aurk (Aurora kinase) [3]) | Activity (Mus musculus) | inhibition [6] | inhibition [7]
5 | Cc1cc(Nc2nc(Sc3ccc(NC(=O)C4CCCCC4)cc3)nc(N3CCN(C)CC3)n2)n[nH]1 | 0.4 µM | – | 0.21 µM | 0.229 µM | 2.47 µM | 0.33 µM | – | – | < 50% | < 50%
6 | Cc1[nH]nc(Nc2nc(Sc3ccc(NC(=O)C4CC4)cc3)nc(N3CCOCC3)n2)c1C | > 3 µM | < 50% | – | – | – | > 3 µM | < 50% | – | < 50% | < 50%
7 | Cc1[nH]nc(Nc2nc(Sc3ccc(NC(=O)C4CCCCC4)cc3)nc(N3CCOCC3)n2)c1C | > 3 µM | < 50% | – | – | – | > 3 µM | < 50% | – | < 50% | < 50%
8 | Cc1[nH]nc(Nc2nc(Nc3ccc(NC(=O)C4CC4)cc3)nc(N3CCCCC3)n2)c1C | > 3 µM | < 50% | – | – | – | > 3 µM | < 50% | – | < 50% | < 50%
9 | Cc1[nH]nc(Nc2nc(Sc3ccc(NC(=O)C4CCCCC4)cc3)nc(N3CCCCC3)n2)c1C | > 3 µM | < 50% | – | – | – | > 3 µM | < 50% | – | < 50% | < 50%
10 | Cc1cc(Nc2cc(N3CCCCC3)nc(Nc3ccc(NC(=O)C4CC4)cc3)n2)n[nH]1 | > 3 µM | < 50% | – | 0.959 µM | – | > 3 µM | < 50% | inactive | – | –
11 | Cc1[nH]nc(Nc2nc(Nc3ccc(NC(=O)C4CC4)cc3)nc(N3CCOCC3)n2)c1C | > 3 µM | < 50% | – | – | – | > 3 µM | < 50% | – | < 50% | < 50%
